Values after ≈ are worked out from the molar mass of the structure shown.
Columns and labels:
bacterial membranes = experiment: SYTOX uptake assay; assay type: cell-based; details: SYTOX fluorescence; positive control 12,3,2,3,12
Summary of the method: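 All synthetic test compounds were run in a SYTOX uptake assay for membrane damage in S. aureus cells. Uptake was scored qualitatively as positive or negative.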

S. aureus = experiment: minimum inhibitory concentration; assay type: cell-based, Staphylococcus aureus
Summary of the method: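 Each synthetic test compound was tested against S. aureus SH1000, with USA300 and ATCC33591 as additional strains. MIC was read in both iron-rich medium (IRM) and iron-depleted medium (IDM), and values are given in μM. Vancomycin was the positive control run in parallel.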

SMILES	membrane disruption (SYTOX uptake) (bacterial membranes)	MIC against S. aureus (S. aureus) [µM]
CCC(=O)[C@H](C)C[C@@H](C)C[C@H](C)CC[C@@H](O)C[C@@H](O)[C@@H](CC(C)C)[C@@H](O)c1cc(O)cc(O)c1 [Baulamycin A, baulamycin A]	tested positive for membrane disruption	–
CC(=O)[C@H](C)C[C@@H](C)C[C@H](C)CC[C@@H](O)C[C@@H](O)[C@@H](CC(C)C)[C@@H](O)c1cc(O)cc(O)c1 [Baulamycin B, baulamycin B]	exception	500 (≈ 233 µg/mL)

From PMC5869691 (Organic letters, 2018)
